37 sequences from the array DNA melting data of Ke et al. (doi:10.1101/2024.01.08.574731) can be followed below.

Data set [1] in a line: folding enthalpy; higher = less favourable; fluorescence melt of hairpins on a sequencing array, two-state fit. To be noted: sodium 0.088 M. A digest of the protocol: (§1)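 Melting temperature and folding enthalpy were obtained by bootstrapped two-state fitting. Fits used Cy3 fluorescence of library hairpins with annealed Cy3 and quencher oligos on a sequenced MiSeq flow cell, imaged in 50 mM Na-HEPES pH 8.0, 25 mM NaCl in 2.5 °C steps up to 60 °C and normalised to pre-quench Cy3 and control constructs. Four replicates were combined by inverse-variance weighting, and fitted temperatures were raised by 9.35 °C to match UV melts.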

A short description of data set [2]: melting temperature; fluorescence melt of hairpins on a sequencing array, two-state fit, raised by 9.35 °C to match UV melts. To be noted: sodium 0.088 M. A digest of the protocol:
as §1

With GGAAGCCGAAAGGCATCC (((.(((....))).))), the folding enthalpy in data set [1] is -21.9 kcal/mol. Also, the Tm in data set [2] turned out to be 56.1 °C.

In the case of GGGCCACCGAAAGGTCCC (((..(((....)))))), the folding enthalpy in data set [1] was -17.8 kcal/mol. Besides, in data set [2], the Tm worked out at 41.3 °C.

As to GTAGCACGAAAGTGGTAC (((.(((....))).))), the folding enthalpy in data set [1] is -33.7 kcal/mol. Moreover, the Tm in data set [2] worked out at 60.9 °C.

As to GATCTATGTTAGATC ((((((...)))))), in data set [1], the folding enthalpy is -27.7 kcal/mol. Also, the Tm in data set [2] was 41.3 °C.

In the case of GTCTCGGGAAACCGGGAC (((.(((....))).))), the folding enthalpy in data set [1] was -38.4 kcal/mol. Also, the Tm in data set [2] turned out to be 55.3 °C.

In the case of GCTGAGCGAAAGCGCCGC ((.(.((....)).).)), in data set [1], the folding enthalpy was -15.2 kcal/mol. Further, the Tm in data set [2] was 50.5 °C.

Regarding GCTCGCGGAAACACGAGC (((((.(....).))))), the folding enthalpy in data set [1] is -44.6 kcal/mol. Moreover, in data set [2], the Tm was 55.2 °C.

In the case of GAGAGAGAAATCTCTC ((((((....)))))), the folding enthalpy in data set [1] is -27.6 kcal/mol. Further, the Tm in data set [2] was found to be 45.8 °C.

For the sequence GGGTCTGGAAACGGACCC (((((.(....).))))), the folding enthalpy in data set [1] was -51.6 kcal/mol. The Tm in data set [2] stood at 59.3 °C.

As to GAATGCCGAAAGGCTTTC (((.(((....))).))), in data set [1], the folding enthalpy was -21.7 kcal/mol. In data set [2], the Tm amounted to 48 °C.

As to GTTACCGAAAGGTAAAAC ((((((....)))..))), the folding enthalpy in data set [1] was -13.2 kcal/mol. The Tm in data set [2] is 34.7 °C.

As to GTGCCTGGAAACAAGCAC ((((.((....)).)))), the folding enthalpy in data set [1] was -24.6 kcal/mol. Also, in data set [2], the Tm came out at 42.7 °C.

With GATCTCGAATGAGATC ((((((....)))))), the folding enthalpy in data set [1] was -39.5 kcal/mol. Further, the Tm in data set [2] came out at 57.5 °C.

Consider GGTGTCGCGAAAGCGACC (((..(((....)))))), for which the folding enthalpy in data set [1] is -7.75 kcal/mol. Also, the Tm in data set [2] amounted to 54 °C.

Turning to GATTGACCGAAAGGTATC (((..(((....)))))), the folding enthalpy in data set [1] was -11.6 kcal/mol. The Tm in data set [2] was found to be 28.5 °C.

Turning to GCCGAGACGAAAGTCGGC (((..(((....)))))), the folding enthalpy in data set [1] is -28.4 kcal/mol. In addition, in data set [2], the Tm came out at 61.8 °C.

For GCCCCCGAAAGGGCCGGC ((((((....)))..))), in data set [1], the folding enthalpy was -16.4 kcal/mol. For the same sequence, the Tm in data set [2] turned out to be 54.3 °C.

For the sequence CGTAGCGGAAACGCAACG (((.(((....))).))), the folding enthalpy in data set [1] was -29.5 kcal/mol. Further, the Tm in data set [2] stood at 53 °C.

As for GCGGCTGGAAACAGTCGC (((.(((....))).))), in data set [1], the folding enthalpy was -47.4 kcal/mol. In addition, the Tm in data set [2] was 67.3 °C.

With CGTCCGGAAACGGCGACG ((((((....)))..))), the folding enthalpy in data set [1] is -13.6 kcal/mol. The Tm in data set [2] was found to be 46.7 °C.

As for GCTCGCGAAAGCGGGAGC ((((((....)))..))), the folding enthalpy in data set [1] was -15.7 kcal/mol. In addition, the Tm in data set [2] worked out at 55.1 °C.

With GGGACCGAAAGGTACCCC ((((((....)))..))), in data set [1], the folding enthalpy was -12.5 kcal/mol. Besides, the Tm in data set [2] was determined as 61.3 °C.

For the sequence GAGTTTGCGAAAGCACTC (((..(((....)))))), in data set [1], the folding enthalpy is -15.2 kcal/mol. In addition, in data set [2], the Tm was 34.1 °C.

With GATCTATCGTTAGATC ((((((....)))))), the folding enthalpy in data set [1] is -19.4 kcal/mol. Besides, in data set [2], the Tm was 37.8 °C.

Take GCATGAGGAAACTTGTGC (((..((....))..))): the folding enthalpy in data set [1] is -26.6 kcal/mol. In addition, the Tm in data set [2] was found to be 35.9 °C.

With GCATAGGGAAACCTACGC ((.((((....)))).)), the folding enthalpy in data set [1] was -27.9 kcal/mol. In data set [2], the Tm stood at 35.9 °C.

With GTTCTGGGAAACCAGAGC (.(((((....))))).), the folding enthalpy in data set [1] is -24.2 kcal/mol. Moreover, the Tm in data set [2] came out at 46.3 °C.

In the case of GATCCCTGAGGGATC ((((((...)))))), the folding enthalpy in data set [1] is -34.7 kcal/mol. The Tm in data set [2] stood at 59.6 °C.

For the sequence GGTCACGAAAGTGGTACC ((((((....)))..))), the folding enthalpy in data set [1] was -14.3 kcal/mol. In addition, in data set [2], the Tm is 42.7 °C.

Turning to GATCCCTACAGGGATC ((((((....)))))), the folding enthalpy in data set [1] is -36.2 kcal/mol. In data set [2], the Tm came to 65.6 °C.

In the case of GCGTATGGACGC ((((....)))), the folding enthalpy in data set [1] is -21 kcal/mol. Moreover, in data set [2], the Tm turned out to be 51.4 °C.

In the case of GATCGGTGTCCGATC ((((((...)))))), in data set [1], the folding enthalpy was -32 kcal/mol. Moreover, the Tm in data set [2] stood at 58.3 °C.

Turning to GAATTCGAAAGAATTC ((((((....)))))), the folding enthalpy in data set [1] is -44.9 kcal/mol. Further, the Tm in data set [2] was determined as 54.4 °C.

As to GATCAGGCTCTGATC ((((((...)))))), the folding enthalpy in data set [1] was -35.2 kcal/mol. For the same sequence, in data set [2], the Tm was 49.1 °C.

For GATCTGCCGCAGATC ((((((...)))))), the folding enthalpy in data set [1] is -41.5 kcal/mol. In addition, in data set [2], the Tm came out at 48.1 °C.

Regarding CGGACGGAAACGTTGCCG ((((((....)))..))), the folding enthalpy in data set [1] was -15.7 kcal/mol. For the same sequence, the Tm in data set [2] is 37.8 °C.

On to CGCGGAACATTCCGCG ((((((....)))))), for which the folding enthalpy in data set [1] is -35.9 kcal/mol. Besides, in data set [2], the Tm amounted to 65.3 °C.
